High-throughput results from PubChem.
AI-2 QS modul: modulates the Vibrio harveyi AI-2 quorum sensing system; Vibrio harveyi JMH597 AI-2 luminescence/OD600 ratio, 9 h; active compounds read low; strain lacks LuxN and CqsS sensors; 0 = neutral-control median; activity change, % at 7.5 µM; 300,000 tested, 0.4% active; AID 2094; in the data active means activity change below about -75%, passing the limit was not always enough; inconclusive means no clear call, values can overlap the other calls;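 further: luminescence divided by OD600 gain over 9 h not by final OD600 alone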
V-ATPase pHluor: yeast V-ATPase proton transport regulation by pHLuorin | response, % at 10 µM | 350,000 tested, 0.37% active | S. cerevisiae, pHLuorin cytosolic pH fluorescence; in the data active means response mostly above about 7.3%, no sharp cut-off; inactive means mostly below about 5.4%; further: actives read high
CendR NRP1 mod: NRP-1/CendR interaction modulation; O14786; FAM-RPARPAR peptide binding to NRP-1, fluorescence polarization; inhibition, % at 25 µM; 360,000 tested, 0.85% active;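 active means inhibition or corrected inhibition above about 18%, plus a signal ratio from 0.5 to 1.5, limit read from the data, passing the limit was not always enough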
Target sequence (O14786 whole entry, looked up): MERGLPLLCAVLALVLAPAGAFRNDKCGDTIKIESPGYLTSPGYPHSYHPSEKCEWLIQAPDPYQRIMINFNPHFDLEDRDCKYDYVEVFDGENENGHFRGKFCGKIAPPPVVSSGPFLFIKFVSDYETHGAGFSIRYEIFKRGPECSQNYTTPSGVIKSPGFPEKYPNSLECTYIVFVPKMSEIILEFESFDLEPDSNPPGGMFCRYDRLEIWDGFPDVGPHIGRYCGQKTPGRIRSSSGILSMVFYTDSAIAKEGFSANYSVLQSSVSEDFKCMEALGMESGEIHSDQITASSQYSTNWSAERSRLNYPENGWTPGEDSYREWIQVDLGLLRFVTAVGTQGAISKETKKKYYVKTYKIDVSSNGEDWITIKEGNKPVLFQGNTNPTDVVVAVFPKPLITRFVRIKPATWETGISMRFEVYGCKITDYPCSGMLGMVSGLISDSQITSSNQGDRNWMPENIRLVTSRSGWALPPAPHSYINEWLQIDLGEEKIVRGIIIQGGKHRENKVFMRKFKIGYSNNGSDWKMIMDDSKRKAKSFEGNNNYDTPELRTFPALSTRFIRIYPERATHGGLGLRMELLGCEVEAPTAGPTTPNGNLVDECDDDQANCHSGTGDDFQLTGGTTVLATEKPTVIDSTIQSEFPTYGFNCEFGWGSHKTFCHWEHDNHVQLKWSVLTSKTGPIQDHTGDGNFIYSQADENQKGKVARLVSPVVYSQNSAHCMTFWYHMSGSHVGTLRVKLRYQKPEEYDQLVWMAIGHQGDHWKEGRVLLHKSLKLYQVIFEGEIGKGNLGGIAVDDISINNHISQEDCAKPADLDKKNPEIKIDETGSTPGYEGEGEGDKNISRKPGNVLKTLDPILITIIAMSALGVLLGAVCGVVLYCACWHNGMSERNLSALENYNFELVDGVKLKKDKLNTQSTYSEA
HIF act: HIF pathway transcriptional activation; U2OS HRE-luciferase reporter, luminescence; normalized: DMSO 0%, desferrioxamine 100%; activation, % at 7.5 µM (by protocol); 300,000 tested, 0.32% active; AID 1910;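 active means mean activation of at least 10% of the iron chelator positive control signal, with at least half of replicates also reaching 10%; inconclusive means mean and replicate majority disagree about reaching 10%; inactive means mean and most replicates under 10%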
T cruzi repl: blocks replication of Trypanosoma cruzi | 300,000 tested, 1.4% active | inhibition, % (test concentration not listed) | T. cruzi beta-gal in NIH3T3, luminescence, 90 h;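 active means mean inhibition across valid replicates above about 55%, limit read from the data; inconclusive means mean below that limit but half or more replicates reach it; inactive means mean below it, under half of replicates reach it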;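 further: signal also drops with host cell toxicity which is not excluded here; 0% = plate median of DMSO wells and 100% = zero luminescence signal; higher percent means less beta-gal luminescence so fewer parasites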
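System: mouse NIH/3T3 fibroblasts infected with β-gal-expressing T. cruzi Tulahuen C4 / Input: NIH/3T3 cells, 5,000 per well / Buffer or medium: Low-serum DMEM with 2% FBS / Probe or stimulus: 5000 reporter trypomastigotes per well / Schedule: ≥90 h infection period, 3 h prior cell attachment / Measured by: GalScreen luminescence, 60 min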
CR mimetic SO: yeast age-related superoxide inhibition as caloric restriction mimetic; 330,000 tested, 0.18% active; superoxide response (% of plate mean), % at 10 µM; S. cerevisiae aged cells, superoxide DHE fluorescence; active compounds read low;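 active means superoxide response under a set limit, about three screen SD below normal, cut at about 65% in these data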;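 further: yeast aged for seven days with compound at 30 °C before DHE staining; 100% = average MFI of all compound-treated wells on the plate with controls excluded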
V-ATPase pH SP: yeast V-ATPase proton transport regulation; shares compounds with V-ATPase pHluor; S. cerevisiae pHLuorin cytosolic pH; response, % at 10 µM; 980 tested, 2% active; in the data active means response above about 24%;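 further: plate controls were vehicle wells for no effect and positive control wells for full effect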
* hit, by the source's call; ? = inconclusive; . = no result shown. A selection: hits, their analogues and other compounds. The true share with any hit is near 3%.

SMILES	AI-2 QS modul	V-ATPase pHluor	CendR NRP1 mod	HIF act	T cruzi repl	CR mimetic SO	V-ATPase pH SP
Cc1nnc(SC(C)C(=O)N(C)C2CCCCC2)n1N (centres undefined)	.	7.1*	-2.8	.	.	112.5	0.0
Cc1onc(-c2ccccc2)c1C(=O)NC1CCCCC1C (centres undefined)	.	9.2*	-10.7	.	.	.	-4.1
CCN1C(=O)/C(=C2\SC(=S)N(CCCOC)C2=O)c2ccccc21	16.8	-0.7	11.7	-0.3	-28.2	89.9	.
O=C(Nc1ccc(Br)cc1)c1ccc(N2C(=O)C3CC=CCC3C2=O)cc1 (centres undefined)	22.3	0.6	-6.5	0.3	-2.4	95.8	.
COc1ccccc1CC(=O)Nc1ccc(-c2noc(COc3ccc(Cl)c(C)c3)n2)cc1	32.1	5.2	2.4	-0.8	33.1	97.0	.
Cc1ccc(C)c(NC(=O)COC(=O)c2ccc[n+]([O-])c2)c1	.	1.7	5.3	.	.	92.9	.
O=C(O)CCC(=O)Nc1ccc(F)cc1	16.4	0.6	-4.6	-0.7	?	94.6	.
Cc1ccsc1-c1nc(CN2CCN(C)C(=O)[C@@H]2C)c(C)o1	13.8	0.1	-2.3	-1.4	-4.5	109.3	.
O=C(NC(=S)NC1CCSC1=O)c1cccs1 (centres undefined)	12.2	8.3*	-7.3	0.5	-3.4	96.5	3.0
C=CCn1c(SCC(=O)Nc2cc(C)on2)nnc1-c1ccncc1	.	-1.4	8.9	.	.	.	.
COc1cccc(CNC(=O)CCC2CCCN(C(=O)c3ccc(C)nc3)C2)c1 (centres undefined)	16.3	9.9*	5.6	0.1	0.7	96.4	4.3
CCOC(=O)NCc1ccc2[nH]c(C)cc2c1	10.0	10.8*	0.0	-0.1	-3.2	109.1	2.1
COc1ccc(N2CCN(C(=O)c3ccc(S(=O)(=O)N4CCCCCC4)cc3)CC2)cc1	.	12.9*	-8.6	.	.	.	-1.1
CCN(CCO)Cc1cc(=O)oc2c(C)c(C)ccc12	27.7	6.2	12.3	0.0	-1.1	98.3	.
CC(c1ccccc1)n1c(S(=O)(=O)O)nc2ccccc21 (centres undefined)	12.1	-0.4	1.4	-0.9	-10.7	89.7	.
CC(C)(C)C(=O)Nc1ccccc1C(=O)NCCC(=O)Nc1ccccc1	7.9	10.6*	1.4	-0.3	-13.0	86.0	-1.4
Cc1ncc(CN2CCN(Cc3ccccc3)C(CCO)C2)s1 (centres undefined)	10.1	1.1	-4.0	0.1	19.5	89.1	.
Cc1ccc(-n2nc(C)c3c(C)onc3c2=O)cc1	30.8	2.1	-2.8	.	.	116.7	.
COc1ccc(C2C(Oc3ccccc3)C(=O)N2c2ccc(C)c(C)c2)cc1OC (centres undefined)	4.8	0.8	9.8	-0.1	29.9	103.2	.
O=C(COC(=O)CCC(=O)c1ccc(F)cc1)NCCc1ccccc1	.	0.6	0.7	.	.	111.0	-5.8
CCOC(=O)Cn1c(-c2ccc(Cl)nc2)nc2ccccc21	33.8	0.3	7.4	-5.1	-17.2	97.0	1.1
O=C(Nc1ccccc1C(=O)Nc1ccncc1)c1cccc([N+](=O)[O-])c1	6.4	12.6*	14.7	-0.8	13.1	102.8	0.0
CC(NC(=O)c1ccc(F)cc1)C(=O)NC1=NCCS1 (centres undefined)	-13.2	-4.0	-5.8	-0.1	8.8	97.5	-1.6
CNC(=O)c1ccsc1NC(=O)CCS(=O)(=O)c1ccc(C)cc1	17.9	1.9	-7.3	-0.3	4.9	121.6	.
O=C(Cc1ccc2c(c1)OCCO2)N1CCN(S(=O)(=O)c2ccccc2C(F)(F)F)CC1	20.6	11.7*	-8.6	-0.1	1.9	113.9	0.9
SMILES	AI-2 QS modul	V-ATPase pHluor	CendR NRP1 mod	HIF act	T cruzi repl	CR mimetic SO	V-ATPase pH SP
CN(CC(=O)Nc1ccccc1Br)C(=O)c1cc([N+](=O)[O-])ccc1N1CCOCC1	23.0	7.0*	-2.1	-0.1	-3.1	90.7	-1.1
CCCC(O)(c1ccc(OC)cc1)C(CN1CCOCC1)c1ccc(Cl)cc1 (centres undefined)	8.6	11.7*	12.0	-1.2	-16.5	91.5	2.0
c1ccc(-c2cncnc2)nc1	.	-6.1	2.6	.	.	75.6	.
COc1cc(OC)c(C(=O)OCC(=O)Nc2nnc(-c3ccccc3)o2)cc1OC	.	12.5*	-2.0	.	.	113.4	2.5
Cc1noc(NS(=O)(=O)c2ccc(NC(=O)/C=C/c3ccccc3)cc2)c1C	.	13.0*	4.1	.	.	104.4	4.0
COc1ccc(Br)cc1/C=C/C(=O)OCC(=O)NCCc1ccc(S(N)(=O)=O)cc1	.	2.2	4.5	.	.	86.9	.
CCOc1cc2[nH]c(=S)n(C3CC3)c(=O)c2cc1OCC	15.3	11.7*	-22.9	0.0	1.1	101.1	-0.6
Cc1cc(C)n(-c2nc(C)nc(NCc3ccccc3)n2)n1	16.6	1.7	0.3	0.1	-32.1	123.1	.
O=C(O)CCC(=O)NCC(=O)c1ccc(F)cc1	10.3	8.5	3.6	0.0	-3.2	109.6	-0.6
COc1cc(-c2cc(=O)c3ccccc3o2)ccc1O	22.3	7.7*	-0.9	2.1	0.1	89.4	6.6
Cc1ccc(S(=O)(=O)Nc2cnc3ccccc3c2)cc1	34.8	9.9*	3.2	0.0	-7.6	97.2	-4.8
CCN(CC)c1ccc(C(=O)NNC(=O)c2cccn2C)cc1	16.4	0.3	-12.5	-15.8	-17.0	92.1	.
CCN(CC)S(=O)(=O)c1ccc2oc(SCC(=O)NC3CC3)nc2c1	25.6	-5.3	-1.7	0.6	7.2	96.2	.
CCOC(=O)Cn1c(=O)c(-c2cc(Br)ccc2N)nc2ccccc21	23.2	31.2*	0.0	0.0	-19.3	101.0	16.6
O=C(NCc1ccco1)Nc1ccc(Br)cc1	7.1	11.4*	-3.2	2.0	-0.4	89.8	0.1
Cn1nc(C(=O)NNC(=O)c2ccccc2Br)c2ccccc2c1=O	.	9.5*	0.8	.	.	.	4.2
COc1ccccc1NC(=O)c1c(Nc2ccccc2C)sc(C(=O)Nc2cccc(Cl)c2)c1N	7.6	11.7*	-2.5	-0.9	12.7	113.7	-1.9
CNCc1cc(Cl)cc(OC)c1OC(C)C	22.4	7.7*	10.8	1.0	-3.0	.	-2.1
CCOC(=O)C1=CC[C@H]2c3c(c4ccccc4n3C)C(=O)C1N2S(=O)(=O)c1ccc(C)cc1	.	-3.4	-5.8	.	.	105.9	.
CCOC(=O)Cn1c(S(=O)(=O)Cc2ccc(Cl)cc2)nc(-c2ccccc2)c1-c1ccccc1	8.4	-1.9	4.6	-0.1	43.3	103.0	.
Cc1cc(NC(=O)CN2C(=O)NC(C)(c3ccc(OC(F)F)cc3)C2=O)no1 (centres undefined)	-74.2	3.8	2.8	-0.2	-11.5	113.4	.
COc1ccc(N(CC(=O)NCCC2=CCCCC2)S(=O)(=O)c2ccccc2)cc1OC	18.5	14.3*	-5.2	-0.9	59.8*	103.7	-1.1
CCOC(=O)C[N+](C)(C)CCOC1CC2CCC1(C)C2(C)C (centres undefined)	12.4	-4.0	2.1	-0.2	17.9	85.3	.
